# Bioassay records: PubChem BioAssay, Johns Hopkins Ion Channel Center
# Sampled rows, rich in hits. Any-hit rate of the full collection: about 3.5%.
# RGS4 pot – potentiators or activators of RGS4. HEK293 M3R/inducible RGS4, carbachol calcium flux Fluo4; stronger effect = lower value. AID 463111. 310,000 tested, 0.92% active. B-score at 10 µM;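 active = B-score of the integrated calcium signal more than 4 SD below the library mean, with starting fluorescence not abnormally high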;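 note: negative B-score means reduced calcium response which marks RGS4 activation or potentiation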
#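 Material: M3R-expressing HEK293 line, RGS4 induced by doxycycline | Schedule: Overnight RGS4 induction, 30 min dye load 37 °C, 20 min compound RT | Measured by: Fluo4 fluorescence kinetic imaging of calcium | Read-out: Integrated calcium ratio converted to B score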
# RGS4 block – inhibitors of human RGS4 | P49798 | HEK293 M3R/RGS4 inducible, Fluo-4 calcium flux; stronger effect = higher value; triggered by carbachol at its EC20 | B-score at 10 µM | 310,000 tested, 0.45% active;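 active = B-score, a plate-corrected calcium signal, over three deviations above library mean, with baseline fluorescence within five deviations of library mean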;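 note: RGS4 expression induced by doxycycline in cells with stable M3 receptor; B-score is computed from the integrated fluorescence ratio over baseline after carbachol; higher B-score means a larger calcium signal and so more RGS4 inhibition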
# Target sequence (P49798 whole entry, looked up): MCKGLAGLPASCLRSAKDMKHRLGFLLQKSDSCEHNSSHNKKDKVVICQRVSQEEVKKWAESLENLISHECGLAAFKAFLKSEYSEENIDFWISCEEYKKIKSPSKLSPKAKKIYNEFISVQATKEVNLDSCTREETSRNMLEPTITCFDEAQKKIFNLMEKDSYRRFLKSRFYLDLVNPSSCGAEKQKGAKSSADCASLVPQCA
# MrgX1 antag – human MrgX1 receptor antagonism, primary screen; B-score at 10 µM; MRGX1-HEK293 calcium flux, Fluo-4, BAM8-22 antagonism; stronger effect = lower value; AID 588676; 310,000 tested, 1.3% active; Q96LB2;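 active = calcium-response B-score plate-corrected more than 3 library SD below zero, starting fluorescence within 5 deviations, no agonist response on first addition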;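 note: peak minus trough fluorescence over baseline after final BAM8-22 challenge near maximal dose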
# Target sequence (Q96LB2 whole entry, looked up): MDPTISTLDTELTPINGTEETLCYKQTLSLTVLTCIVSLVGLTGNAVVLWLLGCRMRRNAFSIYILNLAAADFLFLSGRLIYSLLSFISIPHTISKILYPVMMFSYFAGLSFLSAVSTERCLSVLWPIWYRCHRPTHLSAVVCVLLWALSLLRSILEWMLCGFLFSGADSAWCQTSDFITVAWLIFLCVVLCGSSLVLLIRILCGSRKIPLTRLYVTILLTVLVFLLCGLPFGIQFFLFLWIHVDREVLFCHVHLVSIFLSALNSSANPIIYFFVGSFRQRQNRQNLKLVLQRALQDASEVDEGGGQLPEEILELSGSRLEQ
# MrgX1 allo act – human MrgX1 positive allosteric modulation, primary screen | Q96LB2 | MrgX1-HEK293, Fluo-4 calcium flux, FDSS; stronger effect = higher value | B-score at 10 µM | 310,000 tested, 0.63% active;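 active = plate-corrected calcium response at least 3 library SD above typical, normal starting fluorescence, not activating the receptor alone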;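 note: compound read alongside a low EC10 to EC30 dose of BAM8-22 agonist; peak minus trough fluorescence over baseline measured at the second addition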
# MrgX1 ag – activates human MrgX1 receptor signaling; Q96LB2; MrgX1-HEK293 cells, Fluo-4 calcium fluorescence, agonist mode; stronger effect = higher value; B-score at 10 µM; 310,000 tested, 0.44% active; AID 588627;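 active = calcium response B-score plate-corrected fluorescence ratio at least 3 library SD, with starting fluorescence B-score inside 5 SD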
#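 Material: HEK293 cells stably expressing human MrgX1 receptor | Quantity: 15,000 cells per well | Times: Cells plated overnight, dye loaded 0.5 h 37 °C, 0.5 h room temperature | Measured by: Kinetic Fluo-4 NW fluorescence of intracellular calcium | Control set: Positive and negative controls per plate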
# An asterisk follows results filed as active; i = inactive; / = not tested or not shown.
SMILES,RGS4 pot,RGS4 block,MrgX1 antag,MrgX1 allo act,MrgX1 ag
Cn1nc(C(=O)Nc2nc3ccccc3[nH]2)ccc1=O,i,i,i,i,i
Cc1ccc(C(=O)N/N=C/C=C/c2ccccc2)o1,i,i,-7*,i,i
COc1ccc(O[C@H]2C=C[C@@H](c3ccccc3)O[C@@H]2COC(=O)CC/C(C)=N/OC[C@@H](O)COCc2ccco2)cc1,-9.7*,i,i,i,i
Cc1coc2c1c(C)cc1oc(=O)c(CC(=O)N[C@@H](CC(C)C)C(=O)O)c(C)c12,i,i,i,i,i
CS(=O)(=O)Nc1ccc(S(=O)(=O)N2CCCCCC2)cc1,i,i,i,i,i
CC(=O)Nc1ccc(CN2CCCCCCC2)cc1,i,i,i,i,i
CC(C)Sc1nc(N2CCCC2)c2c(c1C#N)CC(C)(C)OC2,-7.2*,i,i,i,i
COc1cc(C(=O)CCN2CCC(c3ccccc3)C2)cc(OC)c1OC (configuration not stated),i,i,i,i,i
CC(=O)Nc1sc2c(c1CN1CCN(c3ccc(F)cc3)CC1)CCCC2,i,i,i,i,i
C=CCn1c(=O)c2ccccc2n2c(SCC(=O)NC)nnc12,i,i,i,i,i
Nn1cnc2c(c1=O)C1(CCCCC1)Cc1ccccc1-2,i,i,i,i,i
C=CCN1C=C2C(=O)C(C)(OC(=O)c3ccco3)C(=O)C(C=C)=C2C=C1C1CC1 (configuration not stated),i,i,i,i,i
O=C(/C=C/c1ccc(OC2CSC2)cc1)c1ccccc1,-7.5*,i,i,i,i
COc1ccc(-c2cnnc(N/N=C/c3ccc(C)o3)n2)cc1,i,i,-5.2*,i,i
CC(=O)C1=C(c2ccccc2)NC(=O)NC1c1ccccc1 (configuration not stated),i,i,i,i,i
O=C(O)C(c1ccccc1)N1CCCCC1 (configuration not stated),i,i,-4.7*,i,i
COc1ccc2c(/C=C/c3cc[n+](C)cc3)c[nH]c2c1,i,i,-5.8*,i,i
CN(C)CCCN1c2ccccc2Sc2ccc(C(F)(F)F)cc21,-8.3*,i,i,i,i
C/C(=N\NC(=S)NCCc1ccccc1)c1ccc(Cl)cc1Cl,-9.1*,i,i,i,i
CCCn1c(=O)cc(N)n(-c2ccc(OC(F)(F)F)cc2)c1=O,i,i,i,i,i
Nc1c(C(=O)NCCc2ccc(Cl)cc2)sc2ccc(S(=O)(=O)N3CCCCC3)cc12,i,9*,i,i,i
CCOC(=O)[C@@H]1[C@H]2COc3ccc(Br)cc3[C@@H]2N2C(=O)N(c3ccc(Br)cc3)C(=O)[C@]12C,i,i,i,i,i
COc1ccc(Sc2ccccc2CN(C)C)cc1OC,i,i,i,i,i
CC1(C)Cc2ccccc2-c2nc(NCCO)n(-c3ccccc3)c(=O)c21,i,i,i,i,i
COc1ccc(-n2cccc2C=O)cc1,i,i,i,i,i
SMILES,RGS4 pot,RGS4 block,MrgX1 antag,MrgX1 allo act,MrgX1 ag
CN(C(=O)c1ccc2c(=O)n3c(nc2c1)CCCCC3)c1cccc(Cl)c1,i,i,i,i,i
COc1ccc2cc(S(=O)(=O)N3CCOCC3)ccc2c1,i,i,i,i,i
c1ccc(Cc2noc(CN3CCN(C4CCc5ccccc5C4)CC3)n2)cc1 (configuration not stated),i,i,i,i,i
CCCCOC(=O)c1ccc(NC(=O)Nc2ccc(OC)c(OC)c2)cc1,-7*,i,i,i,i
CC(=O)c1ccc(N=C2C(=O)Nc3ccccc32)cc1,i,i,i,i,29*
COC(=O)C1=C(C)NC(=O)/C1=C\c1cc(C)n(-c2ccccc2F)c1C,i,i,-5.5*,i,i
CC(Sc1ccc(Cl)cc1)C(=O)N(C)CC(=O)Nc1ccc(N2CCOCC2)cc1 (configuration not stated),i,i,i,i,i
COc1cccc(C2CC(=O)C3=C(C2)Nc2ccccc2N(C(=O)CCC(=O)O)C3c2ccc(F)cc2)c1 (configuration not stated),i,i,i,i,i
CCC(=O)Oc1ccc2c(C)cc(=O)oc2c1C(=O)CC,i,i,i,6.9*,i
Cc1nnc(SCc2ccccc2F)n1NCc1cccs1,i,i,i,i,i
Cc1nn(CC(=O)N2CCN(c3ccc(Cl)cc3)CC2)c(=O)c2cccn12,i,i,i,i,i
Nc1ncn(C2O[C@H](CO)[C@@H](O)[C@H]2O)c(=O)n1 (some centres not stated),/,/,i,i,i
CC1(c2ccc(OC(F)F)cc2)NC(=O)N(CC(=O)Nc2cccc(F)c2)C1=O (configuration not stated),i,i,-6.2*,i,i
COc1cc(/C=C(\C#N)c2ccccn2)ccc1OCc1ccccc1Cl,/,/,i,i,i
CCOC(=O)N1CCN(/C=C(\C#N)c2nc3ccccc3s2)CC1,i,i,-7.1*,i,i
OCC1(Cc2ccccc2)CCCN(Cc2ccc(-c3ccco3)cc2)C1 (configuration not stated),i,i,i,i,i
CCCc1sc(N/N=C/c2ccccn2)nc1-c1ccc(F)cc1,i,6.5*,i,i,i
CCCC[C@H]1COCCS(=O)(=O)N1Cc1ccc(Br)cc1,-7.1*,i,i,i,i
CC(C)c1nn2c(N)c(/C=C3\C=Nc4ccccc43)c(=O)nc2s1,i,i,i,13*,i
